Values joined by “and” are separate entries in the source; they are usually repeats but may differ in a detail not shown here. Equal values may be shown once. Read-outs that look alike come from different tables or passages of the source. Values belong to the molecule of their own block, whether it stands above or below them.
Assays:
[1] = Urinary recovery of IPdR and metabolites after a single oral dose of IPdR; assay type: in vivo, human (patients with advanced malignancies); settings: patients receiving 2400 mg of IPdR
In short: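 Urine was collected pre-dose and then at each void over 24 h, with volumes recorded and aliquots stored at −80°C. Samples underwent liquid–liquid extraction and LC–MS/MS for IPdR, IdUrd, IP and IUra, with BrdUrd and BrUra as internal standards. Calibration covered 0.1–50 μM in patient pre-dose urine. Samples above 50 μM were diluted 1:10 and reanalyzed. The quantitation limit was 0.1 μM for IPdR and IdUrd and 0.25 μM for IP and IUra.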

[2] = system: ovarian cancer; settings: patients with ovarian cancer, intraperitoneal IdUrd; cited from earlier work
[3] = system: anaplastic astrocytoma; settings: patients with anaplastic astrocytoma, radiation combined with IdUrd; cited from earlier work
[4] = Plasma pharmacokinetics after a single oral dose of IPdR; assay type: in vivo, human (patients with advanced malignancies)
In short: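 Patients received a single oral dose of 150, 300, 600, 1200 or 2400 mg, with one patient per level and 6 at 2400 mg. Blood was drawn pre-dose and at 5, 15, 30 min and 1, 2, 4, 10, 24 h, and plasma was kept at −80°C. After solvent deproteinization, IPdR, IdUrd, IP and IUra were measured by C18 LC–MS/MS. BrdUrd and BrUra served as internal standards, with calibration at 0.1–50 μM in control plasma.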

[5] = system: tumor; settings: c.i.v. IdUrd; cited from earlier work
[6] = clinical, reason for c.i.v. infusion; cited from earlier work
[7] = system: dihydropyrimidine dehydrogenase; settings: stated without reference; cited from earlier work
[8] = Safety assessment for 14 days after a single oral dose of IPdR; assay type: in vivo, human (patients with advanced malignancies); settings: single oral dose 150-2400 mg, 10 patients, 14 days follow-up
In short: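 After a single oral dose on day 1 (150–2400 mg), patients were followed for 14 days. Complete blood counts with differential and serum chemistries were done at baseline, day 2 and day 14, with grading by CTCAE v4.0. Significant toxicity was defined as a drug-related event within 14 days at grade ≥2 non-hematologic (excluding correctable electrolytes), grade ≥2 thrombocytopenia, or grade ≥3 anemia/leucopenia/neutropenia. Each next patient enrolled only after the prior one completed 2 weeks.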

[9] = rats, oral IPdR, sustained for at least 6 hours; cited from earlier work
[10] = mice, oral IPdR, sustained for at least 6 hours; cited from earlier work
[11] = athymic mice, ≤ 1500 mg/kg/day for 6 to 14 days; cited from earlier work
[12] = rats, for 28 days; cited from earlier work

detection in urine samples [1]: detectable
AUC ([4]; human, plasma, po, 150 mg): 1.7 µM·h
Cmax ([4]; human, plasma, po, 150 mg): 800 nM
AUC ([4]; human, plasma, po, 300 mg): 0.3 µM·h
Cmax ([4]; human, plasma, po, 300 mg): 300 nM
AUC ([4]; human, plasma, po, 600 mg): 3.2 µM·h
Cmax ([4]; human, plasma, po, 600 mg): 1800 nM
AUC ([4]; human, plasma, po, 1200 mg): 4.7 µM·h
Cmax ([4]; human, plasma, po, 1200 mg): 2100 nM
AUC ([4]; human, plasma, po, 2400 mg): 12.2 µM·h
Cmax ([4]; human, plasma, po, 2400 mg): 4000 nM
half-life ([4]; human, plasma, po, 2400 mg): 1.5 h
time of peak IdUrd plasma level after IPdR administration ([4]; single oral IPdR 2400 mg, 6 patients, mean ± SD): 1.67 ± 1.21 h
Structure (SMILES): O=c1[nH]c(=O)n([C@H]2C[C@H](O)[C@@H](CO)O2)cc1I [IdUrd, 5-iodo-2′-deoxyuridine, reference compound]
effect on ascites [2]: disappearance of ascites
median survival [3]: 3.2 years
patients surviving at 5 years [3]: 33%
patients with tumor shrinkage [5]: 6 out of 11
half-life [6]: in the order of minutes

detection in urine samples [1]: detectable
Structure (SMILES): O=c1ncc(I)c[nH]1 [IP, 5-iodo-2-pyrimidinone]

detection in urine samples [1]: detectable
share of the metabolites measured in urine ([1]; 24 hours): 90 ± 13%
concentration at 10 hours ([4]; human, plasma, oral, 2400 mg): ~100000 nM
AUC ([4]; human, plasma, po, 150 mg): 1 µM·h
Cmax ([4]; human, plasma, po, 150 mg): 200 nM
AUC ([4]; human, plasma, po, 300 mg): 4.5 µM·h
Cmax ([4]; human, plasma, po, 300 mg): 800 nM
AUC ([4]; human, plasma, po, 600 mg): 17.2 µM·h
Cmax ([4]; human, plasma, po, 600 mg): 4500 nM
AUC ([4]; human, plasma, po, 1200 mg): 103 µM·h
Cmax ([4]; human, plasma, po, 1200 mg): 34200 nM
AUC ([4]; human, plasma, po, 2400 mg): 1060 µM·h
Cmax ([4]; human, plasma, po, 2400 mg): 133000 nM
time of peak IUra plasma level post IPdR administration ([4]; single oral IPdR 2400 mg): 3.3 ± 1.0 hours and 3.3 (± 1.0) hours
Structure (SMILES): O=c1[nH]cc(I)c(=O)[nH]1 [IUra, 5-iodouracil]
effect on the enzyme dihydropyrimidine dehydrogenase [7]: inhibits

Structure (SMILES): O=c1ncc(I)cn1[C@H]1C[C@H](O)[C@@H](CO)O1 [IPdR, 5-iodo-2-pyrimidinone-2′-deoxyribose]
drug-related adverse events [8]: no drug-related adverse events
dose recovered in urine over 24 hours ([1]; IPdR and metabolites): Twelve
detection in urine samples [1]: detectable
plasma concentrations of IPdR [9]: > 100000 nM
IPdR AUC ([4]; plasma, single oral IPdR 150 mg, one patient): 3.4 μM-hr
IPdR AUC ([4]; plasma, single oral IPdR 600 mg, one patient): 8.3 μM-hr
IPdR AUC ([4]; plasma, single oral IPdR 1200 mg, one patient): 0.7 μM-hr
IPdR AUC ([4]; plasma, single oral IPdR 2400 mg, mean of 6 patients): 15.6 μM-hr
Cmax ([4]; read-out: IPdR Cmax, plasma, single oral IPdR 150 mg, one patient): 600 nM
Cmax ([4]; read-out: IPdR Cmax, plasma, single oral IPdR 600 mg, one patient): 930 nM
Cmax ([4]; read-out: IPdR Cmax, plasma, single oral IPdR 1200 mg, one patient): 950 nM
Cmax ([4]; read-out: IPdR Cmax, plasma, single oral IPdR 2400 mg, mean of 6 patients): 4300 nM
plasma concentrations of IPdR [10]: > 100000 nM
toxicities after daily oral doses [11]: no significant toxicities
tolerable dose for repeat dose studies [12]: 2000 mg/kg/day
